Measurements: ChEMBL document CHEMBL3425450, “Neuroactive Steroids. 1. Positive Allosteric Modulators of the (γ-Aminobutyric Acid)A Receptor: Structure-Activity Relationships of Heterocyclic Substitution at C-21” (J Med Chem, 2015)
Values after ≈ are worked out from the molar mass of the structure shown.

Assays:
[1] = target: GABA-A receptor; alpha-1/beta-2/gamma-2 (Homo sapiens) (UniProt P14867+P47870+P18507); experiment: Selectivity ratio of EC50 for recombinant alpha1beta2gamma2 GABAA receptor (unknown origin) expressed in LTK cells to EC50 for recombinant alpha4beta3delta GABAA receptor (unknown origin) expressed in CHO cells; format: cell-based
[2] = Clearance in human liver microsomes at 10 uM after 60 mins by HPLC-MS/MS analysis; format: ADME
[3] = Ratio of drug level in brain to plasma in Sprague-Dawley rat at 5 mg/kg, iv after 30 mins by LC-MS/MS analysis; format: ADME, organism-based; set-up: dose 5 mg/kg, route intravenous; conditions: read-out: BPR
Outline: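 Brain and plasma were sampled at a single point 30 min after the i.v. 5 mpk dose. The ratio was calculated from mean concentrations of 2 rats.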

[4] = Oral bioavailability in Sprague-Dawley rat at 20 mg/kg by LC-MS/MS analysis; format: ADME, organism-based; conditions: in vivo
Outline: (§1)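 Rats were dosed i.v. at 5 mpk and orally at 20 mpk. Clearance and oral bioavailability were calculated from mean plasma concentrations of 2 rats.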

[5] = Clearance in rat liver microsomes at 10 uM after 60 mins by HPLC-MS/MS analysis; format: ADME
[6] = target: GABA-A receptor; anion channel; experiment: Displacement of [3H]TBPS from GABAA receptor in Sprague-Dawley rat brain cortical membrane after 90 mins by liquid scintillation spectrometry
[7] = Aqueous solubility of the compound at pH 7.4 by HPLC-MS/MS analysis; format: physicochemical; conditions: buffer
[8] = Clearance in mouse liver microsomes at 10 uM after 60 mins by HPLC-MS/MS analysis; format: ADME
[9] = target: GABA-A receptor; agonist GABA site; experiment: Positive allosteric modulation of recombinant alpha1beta2gamma2 GABAA receptor (unknown origin) expressed in LTK cells assessed as potentiation of GABA-induced channel current treated for 30 s prior to GABA stimulation for 2s by Q-patch assay; format: cell-based, Homo sapiens
[10] = Retention time of the compound by LC-MS analysis; format: physicochemical
Outline: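 Eluents were water and acetonitrile, each with TFA, run as a 5 to 95% acetonitrile gradient over 1.5 min at 1.5 mL/min. Capillary voltage was 3.5 kV and fragmentor voltage 50 V.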

[11] = Clearance in Sprague-Dawley rat at 5 mg/kg, iv and 20 mg/kg, po by LC-MS/MS analysis; format: ADME, organism-based; conditions: in vivo; outline: as §1
[12] = Lipophilicity, log D of the compound at 20 uM at pH 7.4 by HPLC-MS/MS analysis; format: physicochemical; conditions: buffer
[13] = target: GABA-A receptor; agonist GABA site; experiment: Positive allosteric modulation of recombinant alpha4beta3delta GABAA receptor (unknown origin) expressed in CHO cells assessed as potentiation of GABA-induced channel current treated for 30 s prior to GABA stimulation for 2s by manual patch assay; format: cell-based, Homo sapiens

C[C@@]1(O)CC[C@H]2[C@H](CC[C@@H]3[C@@H]2CC[C@]2(C)[C@@H](C(=O)Cn4cc5ccncc5n4)CC[C@@H]32)C1
Ratio EC50 [1]: > 17 | CLhep predicted at 10 µM [2]: 4.5 mL/min/kg | Kp at 0.5 h [3]: 2.1 | bioavailability [4]: 40% | CLhep predicted at 10 µM [5]: 55.7 mL/min/kg | IC50 [6]: 16 nM | solubility [7]: 1.2 µM (≈ 0.523 µg/mL) | CLhep predicted at 10 µM [8]: 33.8 mL/min/kg | EC50 [9]: > 3000 nM | Retention_time [10]: 0.75 min | clearance [11]: 58.3 mL/min/kg | logD at 20 µM [12]: 4.7 | EC50 [13]: 178 nM

C[C@@]1(O)CC[C@H]2[C@H](CC[C@@H]3[C@@H]2CC[C@]2(C)[C@@H](C(=O)Cn4cc5ncccc5n4)CC[C@@H]32)C1
Ratio EC50 [1]: > 8 | CLhep predicted at 10 µM [2]: 4.5 mL/min/kg | Kp at 0.5 h [3]: 1.3 | bioavailability [4]: 1.5% | CLhep predicted at 10 µM [5]: 55.7 mL/min/kg | IC50 [6]: 6 nM | solubility [7]: 12.4 µM (≈ 5.4 µg/mL) | CLhep predicted at 10 µM [8]: 60 mL/min/kg | EC50 [9]: > 3000 nM | Retention_time [10]: 0.81 min | clearance [11]: 73.3 mL/min/kg | logD at 20 µM [12]: 4.7 | EC50 [13]: 343 nM
